Reference: ChEMBL document CHEMBL1122591, “(Imidazolylphenyl)formamidines. A structurally novel class of potent histamine H2 receptor antagonists” (J Med Chem, 1984)

How the values were obtained:
Rattus norvegicus = assay: Compound was evaluated in vivo for the gastric antisecretory activity in the lumen perfused stomach of the anesthetized rat after iv administration; format: functional
Outline: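 Male Sprague–Dawley rats (250 g) were anesthetized with urethane (1 g/kg) and given a lumen-perfused stomach preparation. Acid secretion was driven by constant i.v. histamine infusion [1 mg/(kg h)]. ED50 was taken from the regression line of percent inhibition of acid output.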

[1] = molecular target: Histamine H2 receptor (Cavia porcellus) (UniProt P47747); assay: Evaluated in vitro for histamine H2 receptor antagonist activity by using histamine-stimulated chronotropic response of the guinea pig atrium; format: functional, tissue-based; conditions: Cardiac atrium
Outline: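 A cumulative histamine concentration–response curve (rate) was then repeated with successive antagonist concentrations, each pre-incubated 30 min. Dose ratios compared histamine concentrations giving half-maximal stimulation with and without antagonist.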

[2] = Compound was evaluated for the ionization constant (pKa) by using potentiometric titration (ionization of end group); format: physicochemical
Outline: (§1)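 Potentiometric titration of the hydrochloride salt with water as solvent.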

[3] = Compound was evaluated for the ionization constant (pKa) by using potentiometric titration (ionization of imidazole group); format: physicochemical; outline: as §1

Sequence of Histamine H2 receptor (Cavia porcellus) (P47747 whole entry): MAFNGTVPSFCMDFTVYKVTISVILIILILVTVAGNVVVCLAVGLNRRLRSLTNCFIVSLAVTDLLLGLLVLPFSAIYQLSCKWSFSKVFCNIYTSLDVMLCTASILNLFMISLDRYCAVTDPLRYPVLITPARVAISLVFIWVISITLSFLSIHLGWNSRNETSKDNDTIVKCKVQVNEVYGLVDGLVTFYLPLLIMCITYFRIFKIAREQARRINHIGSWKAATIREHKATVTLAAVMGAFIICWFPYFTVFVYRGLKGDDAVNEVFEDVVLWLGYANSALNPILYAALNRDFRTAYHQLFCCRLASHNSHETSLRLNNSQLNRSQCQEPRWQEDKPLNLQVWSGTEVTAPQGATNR

| Compound | Kb [1] | pKa [2] | pKa [3] | ED50 (Rattus norvegicus) |
| --- | --- | --- | --- | --- |
| C/N=C(/N)Nc1cccc(-c2c[nH]cn2)c1.Cl | 4400 nM | – | – | 3.6 mg/kg |
| CNC(=N)c1cccc(-c2c[nH]cn2)c1.Cl | 8700 nM | – | – | 3.5 mg/kg |
| CN/C(=N\CCSCc1nc[nH]c1C)NC#N [CIMETIDINE] | – | -0.4 | – | 0.56 mg/kg |
| Cl.N=C(N)c1cccc(-c2c[nH]cn2)c1 | 7200 nM | – | – | 10 mg/kg |
| CC(C)(C)/N=C/Nc1ccc(-c2c[nH]cn2)cc1.O=S(=O)(O)O | – | – | – | 0.017 mg/kg |
| NCCc1c[nH]cn1 [HISTAMINE] | – | 9.81 | 6.07 | – |
| C=CC/N=C/Nc1ccc(-c2c[nH]cn2)cc1.O=C(O)/C=C/C(=O)O | 13 nM | – | – | 0.024 mg/kg |
| Cl.N=C(N)Nc1cccc(-c2c[nH]cn2)c1 | 5500 nM | – | – | 3.2 mg/kg |

Second part, led by results:

| Kb [1] | pKa [2] | pKa [3] | Compound | ED50 (Rattus norvegicus) |
| --- | --- | --- | --- | --- |
| 1200 nM | – | – | C/N=C\Nc1ccc(-c2c[nH]cn2)cc1.Cl | 1.1 mg/kg |
| 24 nM | 8.88 | 5.58 | CC(C)/N=C/Nc1ccc(-c2c[nH]cn2)cc1.Cl | 0.019 mg/kg |
| 32 nM | – | – | CCC/N=C/Nc1ccc(-c2c[nH]cn2)cc1.Cl | 0.011 mg/kg |
| 69 nM | – | – | CC(C)C/N=C/Nc1ccc(-c2c[nH]cn2)cc1.Cl | 0.026 mg/kg |
| 19 nM | – | – | CC/N=C/Nc1ccc(-c2c[nH]cn2)cc1.Cl | 0.02 mg/kg |
